pKi: −log10 of the molar value. Each block holds one compound with its values, some of them ahead of it. Activity calls are given as the source filed them. No cut-off for these calls is given here.
Key:
Cathepsin B [1] = molecular target: T1, Cathepsin B (Homo sapiens, UniProt P07858); experiment: Time dependent inhibition of human liver cathepsin B using Z-RR-para-nitroanilide as substrate at 500 uM
Method in brief: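 Screening: human liver cathepsin B (175 nM) activated in 100 mM sodium phosphate pH 6.0, 5 mM DTT, 1 mM EDTA, incubated with 500 µM inhibitor (5% DMSO) at 30 °C for 10 min; aliquot diluted 17.5-fold into 3 mM Z-RR-pNA, residual activity from initial rates at 405 nm.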

Cathepsin B [2] = molecular target: T1, Cathepsin B; experiment: Inhibition of cathepsin B in human MDA-MB-231 cells assessed as increase in E-cadherin levels at 1 to 5 uM after 30 mins by Western blotting analysis; format: cell-based
[3] = molecular target: Cathepsin S (Homo sapiens) (UniProt P25774); experiment: Inhibition of human cathepsin S using Z-VVR-AMC as substrate
Chain of Cathepsin S (Homo sapiens) (P25774 115-331 limits assumed): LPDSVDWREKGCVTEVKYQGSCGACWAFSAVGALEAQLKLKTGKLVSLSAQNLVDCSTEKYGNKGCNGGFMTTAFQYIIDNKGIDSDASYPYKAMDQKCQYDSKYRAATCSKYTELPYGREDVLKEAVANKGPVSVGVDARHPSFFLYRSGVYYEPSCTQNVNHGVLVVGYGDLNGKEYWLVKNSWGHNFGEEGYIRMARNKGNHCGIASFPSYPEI
Method in brief: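 Human cathepsin S (134.6 nM final) activated 10 min in 100 mM potassium phosphate pH 6.5, 5 mM DTT, 5 mM EDTA; inactivated with inhibitor at 75 µM. Aliquots at intervals into buffer (8% DMSO) with 250 µM Z-VVR-AMC, Ex/Em 365/440 nm. Second-order constant = kobs/[I].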

[4] = molecular target: T2, Cathepsin F (Homo sapiens) (UniProt Q9UBX1); experiment: Inhibition of human cathepsin F using Z-FR-AMC as substrate
T2 sequence (whole entry): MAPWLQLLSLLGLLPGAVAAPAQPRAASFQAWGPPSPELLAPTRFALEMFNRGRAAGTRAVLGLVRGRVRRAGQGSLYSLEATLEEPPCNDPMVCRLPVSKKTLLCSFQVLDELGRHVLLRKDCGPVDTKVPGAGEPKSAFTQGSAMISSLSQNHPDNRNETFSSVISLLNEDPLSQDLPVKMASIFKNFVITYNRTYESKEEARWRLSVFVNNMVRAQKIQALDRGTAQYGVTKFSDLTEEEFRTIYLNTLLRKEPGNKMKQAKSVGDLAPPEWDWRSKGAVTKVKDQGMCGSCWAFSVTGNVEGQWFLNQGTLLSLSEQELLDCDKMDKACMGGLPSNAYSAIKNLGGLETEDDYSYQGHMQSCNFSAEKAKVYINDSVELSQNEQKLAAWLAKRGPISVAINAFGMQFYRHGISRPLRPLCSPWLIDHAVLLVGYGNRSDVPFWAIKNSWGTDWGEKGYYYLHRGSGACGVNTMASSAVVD
Method in brief: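 Human cathepsin F (10.8 nM final) activated 10 min at 25 °C in 50 mM potassium phosphate pH 6.5, 2.5 mM DTT, 2.5 mM EDTA, 1.0 mg/ml BSA; inhibitor added, aliquots at intervals into assay with 3 µM Z-FR-AMC at 25 °C. Second-order constant = kobs divided by inhibitor concentration.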

Cathepsin B [5] = molecular target: T1, Cathepsin B; experiment: Inhibition of cathepsin B in human MDA-MB-231 cells using Z-RR-AMC as substrate preincubated for 20 mins prior to substrate addition measured after 10 mins by confocal microscopic analysis; format: cell-based
Method in brief: (§1)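 Live-cell confocal imaging of MDA-MB-231 cells on poly-D-lysine glass dishes in phenol-red-free medium with 15 mM HEPES plus Oxyrase/10 mM lactate. Cells treated with 0.1% DMSO or inhibitor 20 min at 37 °C, then Z-RR-AMC (25 µM final) for 10 min. […]; average whole-cell fluorescence, 8-10 cells per experiment, three independent experiments.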

[6] = molecular target: Cathepsin D (Homo sapiens) (UniProt P07339); experiment: Inhibition of human cathepsin D using Mca-Gly-Lys-Pro-Ile-Leu-Phe-Phe-Arg-Leu-Lys(Dnp)-D-Arg-NH2 as substrate
Chain of Cathepsin D (Homo sapiens) (P07339 65-162 limits assumed): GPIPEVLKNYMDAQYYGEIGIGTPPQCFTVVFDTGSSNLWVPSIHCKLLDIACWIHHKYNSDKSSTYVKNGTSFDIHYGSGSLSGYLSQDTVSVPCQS
Chain of Cathepsin D (Homo sapiens) (P07339 169-412 limits assumed): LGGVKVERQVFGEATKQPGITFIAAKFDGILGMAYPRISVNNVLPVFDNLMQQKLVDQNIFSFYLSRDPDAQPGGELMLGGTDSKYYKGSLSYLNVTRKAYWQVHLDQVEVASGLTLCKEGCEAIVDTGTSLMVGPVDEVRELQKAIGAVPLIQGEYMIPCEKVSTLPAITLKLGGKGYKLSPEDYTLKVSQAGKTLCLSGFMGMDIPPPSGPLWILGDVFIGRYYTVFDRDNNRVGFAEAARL

Cathepsin B [7] = molecular target: T1, Cathepsin B; experiment: Inhibition of human liver cathepsin B using Z-RR-para-nitroanilide as substrate assessed as first-order inactivation rate constant by Kitz-Wilson plot analysis
Method in brief: (§2)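 Cathepsin B (175 nM, pH 6.0 phosphate, DTT/EDTA, 30 °C, 5% DMSO) inactivated at 25, 50, 75, 100 and 150 µM inhibitor; residual activity with 3 mM Z-RR-pNA at intervals. kobs from single-exponential fit of activity vs time at each concentration; Ki and ki from Kitz–Wilson analysis.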

[8] = Half life of the compound at 2.5 mM at pH 7.4 by NMR spectrophotometric analysis; format: physicochemical
Method in brief: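 Hydrolytic stability by NMR: stock in deuterated DMSO added to deuterated phosphate buffer, pH 7.4 (D2O), final 2.5 mM, pseudo-first order. Spectra recorded at intervals; integrations of starting and final species compared, data fitted to single exponential decay, t1/2 = 0.693/k.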

Cathepsin B [9] = molecular target: T1, Cathepsin B; experiment: Inhibition of human liver cathepsin B using Z-RR-para-nitroanilide as substrate assessed as reversible equilibrium binding constant by Kitz-Wilson plot analysis; method in brief: as §2
Homo sapiens [10] = organism: Homo sapiens; experiment: Selectivity ratio of Kinact for human liver cathepsin B to Kinact for human cathepsin F
Cathepsin B [11] = molecular target: T1, Cathepsin B; experiment: Inhibition of human liver cathepsin B using Z-RR-para-nitroanilide as substrate
Method in brief: (§3)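 Human liver cathepsin B (175 nM final) activated 10 min in 100 mM sodium phosphate pH 6.0, 5 mM DTT, 1 mM EDTA; inhibitor added (5% DMSO, pseudo-first order) at 30 °C. Aliquots diluted 17.5-fold into assay with 3 mM Z-RR-pNA; initial rates at 405 nm give residual activity over time.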

[12] = molecular target: Cathepsin S (Homo sapiens) (UniProt P25774); experiment: Inhibition of cathepsin S in human MDA-MB-231 cells assessed as increase in E-cadherin levels after 20 mins by immunofluorescence assay; format: cell-based
Method in brief: (§4)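 MDA-MB-231 cells (IMDM, 10% FBS, 37 °C, 5% CO2) on glass coverslips 24 h, treated 20 min at 37 °C with vehicle (0.1% DMSO) or inhibitor. Fixed in 3.7% PFA, permeabilized, blocked, mouse anti-E-cadherin (1:100) overnight at 4 °C, then Alexa 594 secondary, Hoechst nuclei. Mean peripheral fluorescence intensity, 28 cells per condition, three independent experiments.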

[13] = molecular target: T3, Tyrosine-protein phosphatase non-receptor type 1 (Homo sapiens) (UniProt P18031); experiment: Inhibition of human PTP1B
T3 sequence (whole entry): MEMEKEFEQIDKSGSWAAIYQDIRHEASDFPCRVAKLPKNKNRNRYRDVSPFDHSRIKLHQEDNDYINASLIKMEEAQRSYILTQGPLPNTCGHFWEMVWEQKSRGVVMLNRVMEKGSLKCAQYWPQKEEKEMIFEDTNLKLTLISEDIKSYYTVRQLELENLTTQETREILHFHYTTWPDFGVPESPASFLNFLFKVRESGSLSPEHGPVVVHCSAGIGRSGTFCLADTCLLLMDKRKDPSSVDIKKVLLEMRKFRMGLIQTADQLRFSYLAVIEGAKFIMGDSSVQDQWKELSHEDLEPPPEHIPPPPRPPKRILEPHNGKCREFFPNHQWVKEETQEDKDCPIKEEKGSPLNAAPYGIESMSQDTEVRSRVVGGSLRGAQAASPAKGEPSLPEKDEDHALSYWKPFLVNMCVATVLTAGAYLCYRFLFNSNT

Trypsin (Homo sapiens) = Trypsin (Homo sapiens) (UniProt P07477+P07478+P35030); experiment: Inhibition of trypsin (unknown origin) using N-alpha-benzoyl-DL-arginine-p-nitroanilide as substrate; format: protein assay
Method in brief: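 Trypsin freshly prepared in 1 mM HCl, pre-activated (190–200 U/µl final), inhibitor added; aliquots at intervals into 67 mM sodium phosphate with 3 mM BAPNA, initial rate at 410 nm. Time-dependent inhibition examined up to 1 mM over 1 h.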

Cathepsin B [14] = molecular target: T1, Cathepsin B; experiment: Irreversible inhibition of human liver cathepsin B after 10 mins by mass spectrophotometric analysis
Method in brief: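 Activated cathepsin B incubated with inhibitor (800 µM) or 5% DMSO control for 10 min under kinetic-study conditions; samples mixed 1:9 with saturated α-cyano-4-hydroxycinnamic acid and analysed by MALDI mass spectrometry, positive linear mode.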

Cathepsin B [15] = molecular target: T1, Cathepsin B; experiment: Time dependent inhibition of human liver cathepsin B using Z-RR-para-nitroanilide as substrate; method in brief: as §3
Cathepsin B [16] = molecular target: T1, Cathepsin B; experiment: Inhibition of human liver cathepsin B using Z-RR-para-nitroanilide as substrate in presence of leupeptin
Method in brief: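 Active-site protection: cathepsin B inactivation (175 nM, pH 6.0 phosphate buffer with DTT/EDTA, 30 °C, 5% DMSO) run in presence of leupeptin (40 nM); residual activity measured with 3 mM Z-RR-pNA at 405 nm.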

Cathepsin B [17] = molecular target: T1, Cathepsin B; experiment: Inhibition of cathepsin B in human MDA-MB-231 cells using Z-RR-AMC as substrate at 20 uM preincubated for 20 mins prior to substrate addition measured after 10 mins by confocal microscopic analysis; format: cell-based; method in brief: as §1
Homo sapiens [18] = organism: Homo sapiens; experiment: Selectivity ratio of Kinact for human liver cathepsin B to Kinact for human cathepsin D
Cathepsin B [19] = molecular target: T1, Cathepsin B; experiment: Irreversible inhibition of human liver cathepsin B using Z-RR-para-nitroanilide as substrate measured after dilution of compound-inactivated enzyme complex
[20] = molecular target: Cathepsin S (Homo sapiens) (UniProt P25774); experiment: Inhibition of cathepsin S in human MDA-MB-231 cells assessed as increase in E-cadherin levels at 1 to 5 uM after 30 mins by Western blotting analysis; format: cell-based
Cathepsin B [21] = molecular target: T1, Cathepsin B; experiment: Inhibition of human liver cathepsin B in presence of azide ion
[22] = molecular target: T4, Cathepsin G (Homo sapiens) (UniProt P08311); experiment: Inhibition of human cathepsin G using Suc-AAPF-pNA as substrate
T4 sequence (whole entry): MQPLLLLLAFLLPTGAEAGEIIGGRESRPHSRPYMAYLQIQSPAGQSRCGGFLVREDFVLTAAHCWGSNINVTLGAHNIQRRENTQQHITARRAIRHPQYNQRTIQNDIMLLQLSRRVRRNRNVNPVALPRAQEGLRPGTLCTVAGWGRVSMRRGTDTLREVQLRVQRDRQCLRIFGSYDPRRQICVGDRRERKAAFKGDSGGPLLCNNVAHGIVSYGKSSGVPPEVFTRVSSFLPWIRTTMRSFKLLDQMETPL
Method in brief: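 Human cathepsin G (7.66 nM final) activated 15 min in 20 mM Tris-HCl pH 7.4, 500 mM NaCl; inhibitor added, aliquots at intervals into buffer with 3.4 mM Suc-AAPF-pNA. Time-dependent inhibition examined up to 1 mM over 1 h.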

Homo sapiens [23] = organism: Homo sapiens; experiment: Selectivity ratio of Kinact for human liver cathepsin B to Kinact for human cathepsin S
MDA-MB-231 [24] = experiment: Inhibition of cathepsin in human MDA-MB-231 cells assessed as change in cellular morphology at 20 uM by microscopic analysis; format: cell-based
MDA-MB-231 [25] = experiment: Inhibition of cathepsin in human MDA-MB-231 cells assessed as decrease in cell migratory behavior after 6 hrs by microscopic analysis; format: cell-based
Method in brief: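 MDA-MB-231 cells plated as concentric circles through a sedimentation manifold on BSA-coated glass slide; after manifold removal, treated with 0.05% DMSO or inhibitor (10 and 20 µM) for 6 h at 37 °C. Images at t0 and t6; motility taken as change in total area (µm2), mean ± S.D. of triplicates.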

Cathepsin B [26] = molecular target: T1, Cathepsin B; experiment: Inhibition of cathepsin B in human MDA-MB-231 cells assessed as increase in E-cadherin levels after 20 mins by immunofluorescence assay; format: cell-based; method in brief: as §4
Cathepsin B [27] = molecular target: T1, Cathepsin B; experiment: Inhibition of human liver cathepsin B
Method in brief: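 Human liver cathepsin B (175 nM final) activated 10 min in 100 mM sodium phosphate pH 6.0 with 5 mM DTT, 1 mM Na2EDTA, then incubated with inhibitor (5% DMSO) at 30 °C under pseudo-first-order conditions. Aliquots diluted 17.5-fold into 3 mM Z-RR-pNA; initial rates read at 405 nm. Screening used 500 µM inhibitor with residual activity after 10 min.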

SMILES: O=S(=O)(CC1CS1)c1ccccc1 (stereo not given)
inhibition (Cathepsin B [1]): inactive

SMILES: CC(=O)N[C@@H](CC(C)C)C(=O)N[C@@H](CC(C)C)C(=O)N[C@H](C=O)CCCNC(=N)N [LEUPEPTIN]
pKi (Cathepsin B [27]): 8.30

SMILES: CCCC1OC1S(=O)(=O)c1ccccc1 (stereo not given)
inhibition (Cathepsin B [1]): inactive

SMILES: O=S(=O)(c1cc(Cl)cc(Cl)c1)C1CO1 (stereo not given)
inhibition (Cathepsin B [1]): 50%

SMILES: O=S(=O)(CC1CO1)c1ccccc1 (stereo not given)
inhibition (Cathepsin B [1]): inactive

SMILES: O=S(=O)(c1ccccc1)C1OC1c1ccc(F)cc1 (stereo not given)
inhibition (Cathepsin B [1]): inactive

Now from value to compound, other results behind:

inhibition (Cathepsin B [1]): 42%
SMILES: Cc1ccc(C)c(S(=O)(=O)C2CO2)c1 (stereo not given)

inhibition (Cathepsin B [1]): 40%
SMILES: Cc1cccc(S(=O)(=O)C2CO2)c1 (stereo not given)

inhibition (Cathepsin B [2]): Active
Kinact [3]: 19.9 M⁻¹ s⁻¹
Kinact [4]: 21.7 M⁻¹ s⁻¹
inhibition (Cathepsin B [5]): Dose-dependent effect
Kinact [6]: 1.08 M⁻¹ s⁻¹
Kinact (Cathepsin B [7]): 0.21 min⁻¹
inhibition (Cathepsin B [1]): > 98%
half-life at 2500 µM [8]: 3.6 h
pKi (Cathepsin B [9]): 4.07
Selectivity ratio (Homo sapiens [10]): 1.9
Kinact (Cathepsin B [11]): 40.7 M⁻¹ s⁻¹
inhibition [12]: Dose-dependent effect
inhibition [13]: inactive
inhibition (Trypsin (Homo sapiens)): inactive
inhibition (Cathepsin B [14]): Active
inhibition (Cathepsin B [15]): Active
inhibition (Cathepsin B [16]): inactive
inhibition (Cathepsin B [17]): Active
Selectivity ratio (Homo sapiens [18]): 38
inhibition (Cathepsin B [19]): Active
inhibition [20]: Active
inhibition (Cathepsin B [21]): Active
inhibition [22]: inactive
Selectivity ratio (Homo sapiens [23]): 1.9
inhibition (Cathepsin B [26]): Dose-dependent effect
SMILES: CCc1ccccc1S(=O)(=O)C1CO1 (stereo not given)
inhibition (MDA-MB-231 [24]): Active
inhibition (MDA-MB-231 [25]): Dose-dependent effect

inhibition (Cathepsin B [1]): 44%
SMILES: O=S(=O)(c1ccc(Cl)cc1)C1CO1 (stereo not given)

inhibition (Cathepsin B [1]): 35%
SMILES: COc1cccc(S(=O)(=O)C2CO2)c1 (stereo not given)

inhibition (Cathepsin B [1]): 30%
SMILES: O=S(=O)(c1ccc(OC(F)(F)F)cc1)C1CO1 (stereo not given)

inhibition (Cathepsin B [1]): 25%
SMILES: COc1ccc(OC)c(S(=O)(=O)C2CO2)c1 (stereo not given)

inhibition (Cathepsin B [1]): 18%
SMILES: O=S(=O)(c1ccc2ccccc2c1)C1CO1 (stereo not given)
